From ChEMBL document CHEMBL1138186, “Dynamic pharmacophore model optimization: identification of novel HIV-1 integrase inhibitors” (J Med Chem, 2006)

Experiments:
[1] = target: T1, Human immunodeficiency virus type 1 integrase (Human immunodeficiency virus 1, UniProt Q7ZJM1); test: Inhibition of strand transfer activity of HIV1 integrase
Procedure, shortened: (§1)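 Then 20 nM 5′-32P-labeled 21-mer oligonucleotide added for 1 h. Quenched with formamide loading dye. % inhibition from 19-mer (3′-processing) or strand transfer product fractions versus DNA-alone and DNA+IN controls. IC50 from log concentration versus % inhibition plot.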

[2] = target: T1, Human immunodeficiency virus type 1 integrase; test: Inhibition of 3'-processing activity of HIV1 integrase; procedure, shortened: as §1

T1 sequence (Q7ZJM1 whole entry): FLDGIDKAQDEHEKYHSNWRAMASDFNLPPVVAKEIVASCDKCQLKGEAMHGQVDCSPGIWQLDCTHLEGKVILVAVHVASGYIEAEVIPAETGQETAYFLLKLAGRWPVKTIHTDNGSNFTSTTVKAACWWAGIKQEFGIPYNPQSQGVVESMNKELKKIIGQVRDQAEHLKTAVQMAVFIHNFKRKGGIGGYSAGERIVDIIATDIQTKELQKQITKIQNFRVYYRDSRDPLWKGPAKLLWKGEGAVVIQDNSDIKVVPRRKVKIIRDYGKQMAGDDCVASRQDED

Row | IC50 [1] | IC50 [2] | Compound
1 | > 1000 µM | > 1000 µM | CCN(CC)CCN1C(=O)C(O)=C(C(=O)c2ccccc2)C1c1ccc(OC)cc1OC (centres undefined)
2 | > 100 µM | > 100 µM | O=C(NCCCO)c1ccc(CSc2nc(O)c3c4c(sc3n2)CCC4)cc1
3 | > 100 µM | > 100 µM | COc1ccc(C2C(C(=O)c3ccccc3)=C(O)C(=O)N2CCCO)cc1OC (centres undefined)
4 | > 1000 µM | > 1000 µM | COc1ccc(C2C(C(=O)c3ccc(F)cc3)=C(O)C(=O)N2CCN(C)C)cc1OC (centres undefined)
5 | > 100 µM | > 100 µM | CN(C)CCCN1C(=O)C(O)=C(C(=O)c2cccs2)C1c1cccs1 (centres undefined)
6 | > 100 µM | > 100 µM | CCOC(=O)c1c(NC(=O)CC2Sc3ccc(C(F)(F)F)cc3NC2=O)sc2c1CCCC2 (centres undefined)
7 | > 1000 µM | > 1000 µM | Cc1ccc(C(=O)C2=C(O)C(=O)N(CCN(C)C)C2c2ccccc2F)cc1 (centres undefined)
8 | > 100 µM | > 100 µM | NCCCCCCNC(=O)c1c(O)oc2ccccc2c1=O
9 | 9 µM | 18 µM | NCCCNc1ccc2c3c(nn2CCNCCO)-c2c(O)ccc(O)c2C(=O)c13 [PIROXANTRONE]
10 | 40 µM | > 100 µM | CCOC(=O)C1=C(O)/C(=C\c2ccc(CNC(=O)C(=O)Nc3ccccc3)o2)N=C1C
11 | 10 µM | 53 µM | Oc1ccc(C(c2c[nH]c3ccccc23)c2c[nH]c3ccccc23)cc1O
12 | 395 µM | > 1000 µM | COc1ccc(C2C(C(=O)c3ccco3)=C(O)C(=O)N2CCN2CCOCC2)c(OC)c1 (centres undefined)
13 | > 100 µM | > 100 µM | COc1cc(C(c2c[nH]c3ccccc23)c2c[nH]c3ccccc23)ccc1OCC(=O)O
14 | > 100 µM | > 100 µM | COC(=O)c1c(NC(=O)CC2Nc3ccccc3NC2=O)sc2c1CCCC2 (centres undefined)
15 | > 100 µM | > 100 µM | O=C(O)CCC(=O)Nc1ccc(Cl)c(NC(=O)Cc2ccccc2)c1
16 | > 100 µM | > 100 µM | O=C(O)CCC(=O)Nc1ccc(S(=O)(=O)Nc2ccc(F)cc2)cc1
17 | 350 µM | 850 µM | O=c1oc2c(CN(CCO)CCO)c(O)ccc2cc1-c1nc2ccccc2s1
18 | 630 µM | > 1000 µM | COc1ccc(C(=O)C2=C(O)C(=O)N(CCN3CCNCC3)C2c2ccccc2F)cc1 (centres undefined)
19 | > 100 µM | > 100 µM | COc1cccc2cc(-c3csc(Nc4cccc(O)c4)n3)c(=O)oc12
20 | 23 µM | 100 µM | COCCCNS(=O)(=O)c1ccc(Oc2cc(O)c3c(c2O)C(=O)c2ccccc2C3=O)cc1
21 | > 1000 µM | > 1000 µM | O=C(C1=C(O)C(=O)N(CCCN2CCOCC2)C1c1ccccc1F)c1ccc(F)cc1 (centres undefined)
22 | 56 µM | 90 µM | CCOC(=O)c1c(NC(=O)c2cc3ccccc3oc2=O)sc(C(N)=O)c1C
